The values below come from ChEMBL document CHEMBL1135647, “New pyridobenzodiazepine derivatives: modifications of the basic side chain differentially modulate binding to dopamine (D(4.2), D(2L)) and serotonin (5-HT(2A)) receptors” (J Med Chem, 2002).

What is called Ki is the dissociation constant of the complex between target and ligand, obtained from inhibition or displacement. Higher therefore signals lower affinity.

For assay [1], the target named is T1, 5-hydroxytryptamine receptor 2A (Rattus norvegicus, UniProt P14842). Briefly: In vitro binding affinity at 5-hydroxytryptamine 2A receptor in rat cortical membrane. Type of assay: cell membranes. The gist of the method:
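Frontal cortex membranes from female Wistar rats, stored at -80 °C. Incubated 30 min at 37 °C with 1 nM [3H]ketanserin; nonspecific binding with 10 µM methysergide; protein 2 mg/mL final. Filtered on PEI-presoaked GF/C and counted by scintillation. Nine concentrations in triplicate per curve, at least duplicate curves after a 10-6/10^-7 M prescreen. Ki by Cheng-Prusoff.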

Assay [2] has as its target T2, D(4) dopamine receptor (Homo sapiens, UniProt P21917).
T2 sequence (P21917 whole entry): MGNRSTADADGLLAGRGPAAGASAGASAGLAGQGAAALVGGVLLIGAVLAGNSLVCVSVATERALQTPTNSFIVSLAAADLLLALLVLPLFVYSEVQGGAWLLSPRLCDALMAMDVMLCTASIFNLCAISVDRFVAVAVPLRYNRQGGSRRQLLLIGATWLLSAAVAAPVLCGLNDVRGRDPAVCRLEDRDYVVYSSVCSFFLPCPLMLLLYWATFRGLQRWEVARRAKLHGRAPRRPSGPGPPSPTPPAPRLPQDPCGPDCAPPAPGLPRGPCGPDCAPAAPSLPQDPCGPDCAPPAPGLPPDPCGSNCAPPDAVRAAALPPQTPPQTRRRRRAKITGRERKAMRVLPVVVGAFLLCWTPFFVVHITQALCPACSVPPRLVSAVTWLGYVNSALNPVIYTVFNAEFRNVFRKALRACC
Briefly: (§1) In vitro binding affinity at human cloned Dopamine receptor D4 expressed in Sf9 cell membranes.

For assay [3], the target named is T3, Adrenergic receptor alpha-1 (Rattus norvegicus, UniProt P15823+P23944+P43140).
T3 sequence (P15823 whole entry): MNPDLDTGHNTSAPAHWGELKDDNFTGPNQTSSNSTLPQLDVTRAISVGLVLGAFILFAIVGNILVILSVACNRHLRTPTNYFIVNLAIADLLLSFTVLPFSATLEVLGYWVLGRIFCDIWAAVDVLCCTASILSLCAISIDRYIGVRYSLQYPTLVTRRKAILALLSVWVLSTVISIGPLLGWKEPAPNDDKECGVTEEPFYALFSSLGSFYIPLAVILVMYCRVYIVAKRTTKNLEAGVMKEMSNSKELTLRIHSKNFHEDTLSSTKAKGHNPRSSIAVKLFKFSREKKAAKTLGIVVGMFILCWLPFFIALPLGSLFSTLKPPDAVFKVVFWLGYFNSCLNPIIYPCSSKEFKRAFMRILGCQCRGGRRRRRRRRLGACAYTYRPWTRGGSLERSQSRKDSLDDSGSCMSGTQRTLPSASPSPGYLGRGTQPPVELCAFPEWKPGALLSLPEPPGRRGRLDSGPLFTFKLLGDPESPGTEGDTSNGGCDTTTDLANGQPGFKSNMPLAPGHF
T3 sequence (P23944 whole entry): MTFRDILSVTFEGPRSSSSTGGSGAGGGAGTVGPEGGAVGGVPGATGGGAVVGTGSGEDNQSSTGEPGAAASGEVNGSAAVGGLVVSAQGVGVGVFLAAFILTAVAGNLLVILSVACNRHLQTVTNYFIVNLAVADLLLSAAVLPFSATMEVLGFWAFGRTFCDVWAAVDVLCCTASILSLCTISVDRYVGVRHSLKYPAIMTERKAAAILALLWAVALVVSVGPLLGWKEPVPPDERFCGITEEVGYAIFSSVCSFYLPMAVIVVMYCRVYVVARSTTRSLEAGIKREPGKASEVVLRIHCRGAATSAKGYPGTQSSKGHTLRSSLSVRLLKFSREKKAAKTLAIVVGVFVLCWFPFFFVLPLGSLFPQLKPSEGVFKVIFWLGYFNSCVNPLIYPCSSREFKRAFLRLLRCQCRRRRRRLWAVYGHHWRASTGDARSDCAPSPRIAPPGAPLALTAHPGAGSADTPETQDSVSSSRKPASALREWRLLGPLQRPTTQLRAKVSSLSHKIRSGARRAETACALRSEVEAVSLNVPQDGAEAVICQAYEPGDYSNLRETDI
T3 sequence (P43140 whole entry): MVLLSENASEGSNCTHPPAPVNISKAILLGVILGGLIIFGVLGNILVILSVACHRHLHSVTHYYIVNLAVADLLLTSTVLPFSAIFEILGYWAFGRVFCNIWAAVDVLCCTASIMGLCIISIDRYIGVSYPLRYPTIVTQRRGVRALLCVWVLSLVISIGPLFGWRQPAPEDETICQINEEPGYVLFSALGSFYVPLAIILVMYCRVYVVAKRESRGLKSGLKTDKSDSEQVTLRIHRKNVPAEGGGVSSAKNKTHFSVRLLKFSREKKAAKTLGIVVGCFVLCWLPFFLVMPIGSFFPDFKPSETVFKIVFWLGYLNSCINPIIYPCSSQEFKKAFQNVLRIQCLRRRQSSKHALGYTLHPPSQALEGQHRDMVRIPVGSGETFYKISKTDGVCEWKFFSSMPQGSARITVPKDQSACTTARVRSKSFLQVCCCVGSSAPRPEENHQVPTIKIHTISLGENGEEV
Briefly: In vitro binding affinity at Alpha-1 adrenergic receptor in rat cortical tissues.

Assay [4] concerns the target T1, 5-hydroxytryptamine receptor 2A. Briefly: In vitro binding affinity at serotonin 5-hydroxytryptamine 2A receptor in rat cortical membrane. The format is cell membranes.
Assay [5] addresses T2, D(4) dopamine receptor. The assay is described as §1. The gist of the method: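 Sf9 membranes expressing human cloned D4.2, in 50 mM Tris-HCl pH 7.4 with 5 mM MgCl2, 5 mM EDTA, 5 mM KCl and 1.5 mM CaCl2. […] Filtration on GF/C. Six to nine concentrations in duplicate. Ki by Cheng-Prusoff.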
The source holds these as a separate data set.

Assay [6] has as its system Mus musculus. Briefly: Percentage of total immobility time after an intraperitoneal dose of 4 (mg/kg) in porsolt's test in mice. The format is functional.
Assay [7] is filed under the species Rattus norvegicus. Briefly: Compound was evaluated in paw test for the hindlimb retraction in rat.
Assay [8] deals with Rattus norvegicus. Briefly: Compound was evaluated in paw test for the forelimb retraction in rat at effective dose of 20 (mg/kg). Type of assay: functional.
Assay [9] relates to Mus musculus. Briefly: Percentage of total immobility time after an intraperitoneal dose of 16 (mg/kg) in porsolt's test in mice. Type of assay: functional.
Assay [10] relates to Mus musculus. Briefly: Percentage of total immobility time after an intraperitoneal dose of 8 (mg/kg) in porsolt's test in mice. Type of assay: functional.
The subject of assay [11] is Mus musculus. Briefly: Percentage of total immobility time after an intraperitoneal dose of 16 (mg/kg) in porsolt's test. The format is functional. The gist of the method: (§2)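 Forced swimming (Porsolt) test in mice, with the compound given i.p. Immobility time was expressed as a percentage of the total immobility time of vehicle-treated animals. Significance was assessed against saline by Mann-Whitney U test, or against vehicle by analysis of variance with post hoc tests.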

Assay [12] has as its system Mus musculus. Briefly: Percentage of total immobility time after an intraperitoneal dose of 8 (mg/kg) in porsolt's test. The format is functional. Put shortly:
as §2

The test system of assay [13] is Rattus norvegicus. Briefly: Compound was evaluated in paw test for the hindlimb retraction at effective dose of 5 (mg/kg). The format is functional.
In assay [14] the test system is Mus musculus. Briefly: Percentage of total immobility time after an intraperitoneal dose of 4 (mg/kg) in porsolt's test. Type of assay: functional. Put shortly: as §2

T1 sequence (P14842 whole entry): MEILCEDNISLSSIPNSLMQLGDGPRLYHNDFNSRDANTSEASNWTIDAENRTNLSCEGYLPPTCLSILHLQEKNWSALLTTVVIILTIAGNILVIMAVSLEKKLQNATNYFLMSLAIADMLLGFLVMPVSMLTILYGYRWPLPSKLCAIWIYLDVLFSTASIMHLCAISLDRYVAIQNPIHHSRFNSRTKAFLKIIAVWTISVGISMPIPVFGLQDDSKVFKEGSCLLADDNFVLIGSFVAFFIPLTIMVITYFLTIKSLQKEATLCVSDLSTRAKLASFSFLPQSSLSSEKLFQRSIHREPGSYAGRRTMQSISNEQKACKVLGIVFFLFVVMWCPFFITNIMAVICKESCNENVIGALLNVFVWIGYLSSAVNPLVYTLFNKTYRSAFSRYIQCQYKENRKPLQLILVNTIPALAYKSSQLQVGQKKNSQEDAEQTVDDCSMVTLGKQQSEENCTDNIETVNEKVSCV

For the compound `Clc1ccc2c(c1)C(NCCN1CCCC1)=Nc1cccnc1N2`, the Ki in assay [1] worked out at 250 nM; in assay [2] it was 341 nM.

With `Clc1ccc2c(c1)C(N1CCN(Cc3ccccc3)CC1)=Nc1cccnc1N2`, the results for the Ki in assay [1], in assay [2] and in assay [3] were above 1000 nM, 109 nM and above 1000 nM, respectively.

Turning to `Clc1ccc2c(c1)C(NCCc1ccccn1)=Nc1cccnc1N2`, the inhibition constant Ki in assay [2] and in [3] was above 1000 nM in each case.

In the case of `CN1CCCN(C2=Nc3cccnc3Nc3ccc(Cl)cc32)CC1`, the Ki in assay [2] is 163 nM; in [3], above 1000 nM; in assay [4], 164 nM.

In assay [1], `Clc1ccc2c(c1)C(NC1CC3CCC(C1)N3Cc1ccccc1)=Nc1cccnc1N2` (stereo not given) returned a Ki of 36 nM.

As for `Clc1ccc2c(c1)C(N1CCN(C3CCCCC3)CC1)=Nc1cccnc1N2`, the inhibitory constant (Ki) in assay [1] is 34 nM; in assay [2], 48 nM.

Regarding `Cc1ccc2c(c1)C(NC1CC3CCC(C1)N3Cc1ccccc1)=Nc1cccnc1N2` (stereo not given), the Ki in assay [1] is 34 nM; in [2], 131 nM.

In the case of `Cc1ccc2c(c1)C(N1CCN(C3CCCCC3)CC1)=Nc1cccnc1N2`, the figures for the Ki in assay [1] and in assay [2] were 33 nM and 84 nM, respectively.

Take `Cc1ccc2c(c1)C(N1CCN(c3cccc(C(F)(F)F)c3)CC1)=Nc1cccnc1N2`: the Ki in assay [1], in [2] and in assay [3] was above 1000 nM throughout.

Regarding `Cc1ccc2c(c1)C(N1CCN(c3cccc(Cl)c3)CC1)=Nc1cccnc1N2`, the Ki in assay [1], in assay [2] and in assay [3] was above 1000 nM in each case.

As for `Cc1ccc2c(c1)C(N1CCN(Cc3ccccc3)CC1)=Nc1cccnc1N2`, the values for the Ki in [1], in assay [2] and in [3] were above 1000 nM, 183 nM and above 1000 nM, respectively.

For `Cc1ccc2c(c1)C(NCCN(C)C)=Nc1cccnc1N2`, the values for the Ki in assay [1], in assay [2] and in assay [3] were 150 nM, above 1000 nM and above 1000 nM, respectively.

On to `Cc1ccc2c(c1)C(N1CCN(c3ccccc3)CC1)=Nc1cccnc1N2`, for which the Ki in [1], in [3] and in assay [5] was above 1000 nM each time.

`Cc1ccc2c(c1)C(NCCc1ccccn1)=Nc1cccnc1N2` had a Ki in assay [2] above 1000 nM.

On to `Clc1ccc2c(c1)C(NC1CCN(Cc3ccccc3)CC1)=Nc1cccnc1N2`, for which the Ki was 81 nM in [1], 89 nM in assay [2] and 163 nM in [3].

For `Cc1ccc2c(c1)C(NCCCN(C)C)=Nc1cccnc1N2`, the Ki in assay [1], in [2] and in assay [3] was above 1000 nM throughout.

Regarding `Clc1ccc2c(c1)C(N1CCN(c3ccccc3)CC1)=Nc1cccnc1N2`, the inhibition constant (Ki) in assay [1], in assay [2] and in assay [3] was above 1000 nM throughout.

For the compound `Cc1ccc2c(c1)C(NC1CCN(C)CC1)=Nc1cccnc1N2`, the Ki stood at 132 nM in [1], 510 nM in assay [2] and 18 nM in [3].

As for `Cc1ccc2c(c1)C(NCCC1CCCN1C)=Nc1cccnc1N2` (stereo not given), the Ki in assay [1] and in assay [2] was above 1000 nM throughout.

`CN1CCC(NC2=Nc3cccnc3Nc3ccc(Cl)cc32)CC1`: the Ki in assay [1] turned out to be 123 nM; in assay [2] it was 393 nM.

For the compound `Cc1ccc2c(c1)C(N1CCCN(C)CC1)=Nc1cccnc1N2`, the Ki in assay [1] is 303 nM; in assay [2], 356 nM.

In the case of `FC(F)(F)c1cccc(N2CCN(C3=Nc4cccnc4Nc4ccc(Cl)cc43)CC2)c1`, the inhibition constant (Ki) in assay [1], in [2] and in assay [3] was above 1000 nM each time.

`Clc1cccc(N2CCN(C3=Nc4cccnc4Nc4ccc(Cl)cc43)CC2)c1`: the inhibitory constant (Ki) in assay [1] and in [2] was above 1000 nM each time.

For the compound `Clc1ccc2c(c1)C(NCCN1CCCCC1)=Nc1cccnc1N2`, the Ki in [1] was 357 nM; in [2], above 1000 nM; in assay [3], 63 nM.

With `Cc1ccc2c(c1)C(NCCN1CCOCC1)=Nc1cccnc1N2`, the Ki in assay [1] and in assay [2] was above 1000 nM each time.

Turning to `Cc1ccc2c(c1)C(NC1CCN(Cc3ccccc3)CC1)=Nc1cccnc1N2`, the inhibitory constant (Ki) is 48 nM in [1], 46 nM in assay [2] and 100 nM in assay [3].

As for `Cc1ccc2c(c1)C(N1CCN(CCc3ccccc3)CC1)=Nc1cccnc1N2`, the Ki in assay [1] amounted to 36 nM; in assay [2], 37 nM; in [3] it was 172 nM.

Consider `CN(C)CCCNC1=Nc2cccnc2Nc2ccc(Cl)cc21`, for which the Ki in assay [2] and in [3] was above 1000 nM in each case.

For `Clc1ccc2c(c1)C(NCCN1CCOCC1)=Nc1cccnc1N2`, the Ki in assay [2] and in [3] was above 1000 nM in each case.

Consider `Clc1ccc2c(c1)C(N1CCN(CCc3ccccc3)CC1)=Nc1cccnc1N2`, for which the Immobility was 52% in assay [6], 49% in [9] and 36% in assay [10]. Also, the results for the Ki in [1], in assay [2] and in [3] were 103 nM, 40 nM and 367 nM, respectively. Further, the Retraction time in assay [7] came out at 2.5 s; in [8], 1 s.

For the compound `Cc1ccc2c(c1)C(N1CCN(C)CC1)=Nc1cccnc1N2`, the Ki in [2] came out at 36 nM; in assay [3], 108 nM; in [4] it was 37 nM.

Regarding `CN1CCN(C2=Nc3cccnc3Nc3ccc(Cl)cc32)CC1`, the inhibition constant Ki in assay [2] was found to be 24 nM; in [3], 79 nM; in assay [4] it was 35 nM.

Regarding `CN1CCN(C2=Nc3cc(Cl)ccc3Nc3ccccc32)CC1` [CLOZAPINE], the values for the Immobility in assay [11], in assay [12] and in [14] were 139%, 103% and 95%, respectively. Also, the Retraction time in [13] stood at 30 s; in [8], 1.1 s.
